From ChEMBL document CHEMBL3763017, “Synthesis and evaluation of dual antiplatelet activity of bispidine derivatives of N-substituted pyroglutamic acids” (Eur J Med Chem, 2016)
The source made the active and inactive calls. No cut-off for these calls is given here.

Legend:
Aorta [1] = experiment: Inhibition of KCl-induced vasocontraction in Sprague-Dawley rat thoracic aoritc rings; type: functional
Platelet [2] = experiment: Inhibition of U46619-induced protein tyrosine phosphorylation in human platelets preincubated at 3 to 100 uM for 5 mins followed by U46619 stimulation for 10 mins by Western blot analysis; type: functional, cell-based
How it was run: (§1)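 Washed human platelets in Tyrode-HEPES pH 7.4 preincubated 5 min at 37 °C with 0.4% DMSO or compound (3–100 μM). Stimulated 10 min with collagen (1 μg/ml) or U46619 (0.25 μg/ml). Stopped with boiling Laemmli buffer; SDS-PAGE and anti-phosphotyrosine (4G10) immunoblot. Three separate experiments.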

[3] = Antiplatelet activity in human platelet rich plasma assessed as inhibition of U46619-induced platelet aggregation preincubated for 5 mins followed by U46619 stimulation by turbidimetry; type: functional
Platelet [4] = experiment: Inhibition of human platelet adhesion over collagen at 300 uM for 15 mins in presence of Mg2+ by microplate reader analysis; type: functional, cell-based
How it was run: (§2)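 Wells coated overnight with fibrillar type I collagen and blocked with BSA. Washed platelets (1×10^8/ml) preincubated 15 min at 37 °C with compound or DMSO, then allowed to adhere 1 h at room temperature in Tyrode-HEPES with 1 mM Mg2+ or with Mg2+ replaced by 50 μM EDTA. Adherent cells quantified with p-nitrophenyl phosphate in citrate pH 5.4 (60 min, 25 °C), NaOH stop, A405.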

[5] = Antiplatelet activity in human platelet rich plasma assessed as inhibition of collagen-induced platelet aggregation at 30 uM preincubated for 5 mins followed by collagen stimulation by turbidimetry; type: functional
How it was run: (§3)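 Human PRP (1×10^8 platelets/ml) from healthy-donor blood spun at 1000 rpm for 10 min. Pre-treated 5 min with compound or 0.4% DMSO vehicle, then agonist added at 37 °C. Light-transmission aggregometry run at least 5–10 min; % aggregation calculated. Single-point screens at 30 μM, n = 3; mean ± SEM.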

Platelet [6] = experiment: Antiplatelet activity in human platelet rich plasma assessed as inhibition of ristocetin-induced platelet aggregation up to 300 uM preincubated for 5 mins followed by ristocetin stimulation by turbidimetry; type: functional
Aorta [7] = experiment: Inhibition of U46619-induced vasocontraction in Sprague-Dawley rat thoracic aoritc rings at 30 uM (reference value: 89.8 +/- 8.5%); type: functional; parameters: scale not given: the % may be the effect or the level left
Mus musculus [8] = experiment: Antithrombotic activity in ferric chloride-induced Swiss albino mouse arterial thrombosis model assessed as prolonged time to occlusion at 30 umol/kg, po measured after 4 hrs (reference value: 9.5 +/- 0.4 mins); type: functional
Mus musculus [9] = experiment: Antithrombotic activity in Swiss albino mouse assessed as protection against collagen-epinephrine induced pulmonary thromboembolism at 30 umol/kg, po after 4 hrs; type: functional
How it was run: (§4)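 Male Swiss albino mice (18–22 g) dosed orally in 0.5% carboxymethyl cellulose 1, 2, 4, 6, 12 or 24 h before challenge. Collagen (150 μg/ml) plus adrenaline (50 μg/ml) injected into the tail vein. Dead or hind-limb-paralysed mice counted over 15 min and expressed as % protection. Ten mice per drug group, five for vehicle.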

Plasma [10] = experiment: Anticoagulant activity in human plasma assessed as activated partial thromboplastin time at 30 to 300 uM; type: functional, cell-free
How it was run: (§5)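 Human plasma from healthy donors, blood collected in CPD 1:7 and spun twice to give platelet-poor plasma. TT, PT and aPTT determined with commercial kits on a coagulometer. Hirudin 1 μg/ml served as reference anticoagulant; 0.4% DMSO vehicle.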

[11] = Antiplatelet activity in human platelet rich plasma assessed as inhibition of collagen-induced platelet aggregation preincubated for 5 mins followed by collagen stimulation by turbidimetry; type: functional
Platelet [12] = experiment: Inhibition of human platelet adhesion over collagen for 15 mins in presence of Mg2+ by microplate reader analysis; type: functional, cell-based; how it was run: as §2
Aorta [13] = experiment: Inhibition of U46619-induced vasocontraction in Sprague-Dawley rat thoracic aoritc rings at 15 uM (reference value: 89.8 +/- 8.5%); type: functional; parameters: scale not given: the % may be the effect or the level left
Plasma [14] = experiment: Anticoagulant activity in human plasma assessed as prothrombin time at 30 to 300 uM; type: functional, cell-free; how it was run: as §5
Mus musculus [15] = experiment: Toxicity in Swiss albino mouse assessed as bleeding time at 30 umol/kg, po administered as single dose measured after 4 hrs (reference value: 3.5 +/- 0.3 mins); type: organism-based; conditions: in vivo
Platelet [16] = experiment: Inhibition of collagen-induced protein tyrosine phosphorylation in human platelets preincubated at 3 to 100 uM for 5 mins followed by collagen stimulation for 10 mins by Western blot analysis; type: functional, cell-based; how it was run: as §1
Platelet [17] = experiment: Antiplatelet activity in human platelet rich plasma assessed as inhibition of TRAP-induced platelet aggregation up to 300 uM preincubated for 5 mins followed by TRAP stimulation by turbidimetry; type: functional
Mus musculus [18] = experiment: Toxicity in Swiss albino mouse assessed as bleeding time at 30 umol/kg, po administered as single dose measured after 1 hr (reference value: 3.5 +/- 0.3 mins); type: organism-based; conditions: in vivo
Platelet [19] = experiment: Antiplatelet activity in human platelet rich plasma assessed as inhibition of CRP-XL-induced platelet aggregation up to 300 uM preincubated for 5 mins followed by CRP-XL stimulation by turbidimetry; type: functional
Platelet [20] = experiment: Antiplatelet activity in human platelet rich plasma assessed as inhibition of ADP-induced platelet aggregation up to 300 uM preincubated for 5 mins followed by ADP stimulation by turbidimetry; type: functional
Mus musculus [21] = experiment: Antithrombotic activity in ferric chloride-induced Swiss albino mouse arterial thrombosis model assessed as prolonged time to occlusion at 20 umol/kg, po measured after 4 hrs (reference value: 9.5 +/- 0.4 mins); type: functional
Platelet [22] = experiment: Inhibition of human platelet adhesion over collagen for 15 mins in absence of Mg2+ by microplate reader analysis; type: functional, cell-based; how it was run: as §2
Platelet [23] = experiment: Inhibition of human platelet adhesion over collagen at 30 uM for 15 mins in presence of Mg2+ by microplate reader analysis; type: functional; conditions: 0.25 h; how it was run: as §2
[24] = Antiplatelet activity in human platelet rich plasma assessed as inhibition of arachidonic acid-induced platelet aggregation at 300 to 500 uM preincubated for 5 mins followed by arachidonic acid stimulation by turbidimetry; type: functional
Platelet [25] = experiment: Antiplatelet activity in human platelet rich plasma assessed as inhibition of arachidonic acid-induced platelet aggregation up to 300 uM preincubated for 5 mins followed by arachidonic acid stimulation by turbidimetry; type: functional
Platelet [26] = experiment: Inhibition of human platelet adhesion over collagen at 300 uM for 15 mins in absence of Mg2+ by microplate reader analysis; type: functional, cell-based; how it was run: as §2
Platelet [27] = experiment: Inhibition of human platelet adhesion over collagen at 30 uM for 15 mins in absence of Mg2+ by microplate reader analysis; type: functional; conditions: 0.25 h; how it was run: as §2
[28] = Antiplatelet activity in human platelet rich plasma assessed as inhibition of U46619-induced platelet aggregation at 30 uM preincubated for 5 mins followed by U46619 stimulation by turbidimetry; type: functional; how it was run: as §3
Plasma [29] = experiment: Anticoagulant activity in human plasma assessed as thrombin time at 30 to 300 uM; type: functional, cell-free; how it was run: as §5
Aorta [30] = experiment: Inhibition of U46619-induced vasocontraction in Sprague-Dawley rat thoracic aoritc rings at 3 and 5 uM; type: functional
Mus musculus [31] = experiment: Antithrombotic activity in Swiss albino mouse assessed as protection against collagen-epinephrine induced pulmonary thromboembolism at 30 umol/kg, po after 1 hr; type: functional; how it was run: as §4

O=C([C@@H]1CCC(=O)N1Cc1ccccc1Br)N1CC2CC(CN(Cc3ccccc3)C2)C1
inhibition (Aorta [1]): inactive
inhibition (Platelet [2]): Active
IC50 [3]: 7.7 µM
inhibition (Platelet [4]): Active
inhibition at 30 µM [5]: 86%
inhibition (Platelet [6]): inactive
Activity (Aorta [7]): 14.2%
Time (Mus musculus [8]): 20 min
Activity (Mus musculus [9]): 60%
Activity (Plasma [10]): inactive
IC50 [11]: 1.7 µM
inhibition (Platelet [12]): Dose-dependent effect
Activity (Aorta [13]): 21.8%
Activity (Plasma [14]): inactive
Time (Mus musculus [15]): 4.3 min
inhibition (Platelet [16]): Active
inhibition (Platelet [17]): inactive
Time (Mus musculus [18]): 3.4 min
inhibition (Platelet [19]): inactive
inhibition (Platelet [20]): inactive
Time (Mus musculus [21]): 13.3 min
inhibition (Platelet [22]): Dose-dependent effect
inhibition at 30 µM (Platelet [23]): 27%
inhibition (INH) [24]: 50%
inhibition (Platelet [25]): inactive
inhibition (Platelet [26]): Active
inhibition at 30 µM (Platelet [27]): 27%
inhibition at 30 µM [28]: 79%
Activity (Plasma [29]): inactive
inhibition (Aorta [30]): inactive
Activity (Mus musculus [31]): 40%
